Screening data as filed in PubChem BioAssay.
The sample as a whole holds a higher share of hits than the screen did.
UPR XBP1 act: adaptive UPR (XBP1) activation; CHO-XBP1 luciferase reporter, IRE1-XBP1 UPR activation, luminescence; percent of tunicamycin response, DMSO as zero; 0.33% of 330,000 active; activation, % at 20 µM;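 active = versus positive control, 20 µM dose yields 30% or more activation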;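 also: 100% = tunicamycin at 10 µg/mL and 0% = DMSO only wells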
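Material: IRE1-XBP1 luciferase reporter CHO line / Quantity: one thousand reporter cells per well / Buffer or medium: F12 with 10% serum / Compound: 20 µM single concentration, DMSO 1% / Times: 6 h treatment, 37 °C / Detection: Steady-Glo luciferase glow luminescence, 10 min after reagent addition / Benchmarks: tunicamycin high, DMSO low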
CHOP UPR activ: activators of apoptotic arm of unfolded protein response (CHOP); CHO-CHOP luciferase reporter, UPR activation, luminescence; percent of tunicamycin response over DMSO baseline; activation, % at 10 µM; 0.34% of 330,000 active; AID 449763;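 active = at 10 µM dose, activation of 40% or more, normalized to positive control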;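 also: 100% = tunicamycin at 10 µg/mL and 0% = DMSO alone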
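measured by = luciferase luminescence | assay system = CHO-CHOP cells, stable luciferase reporter of PERK-eIF2a-CHOP signalling | amount = 500 reporter cells seeded per well | timing = 6 h compound exposure at 37 °C after overnight seeding | controls = positive tunicamycin 10 µg/mL, negative DMSO alone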
CHOP inh: blocks CHOP induction under ER stress; AID 2732; 3.8% of 220,000 active; CHO-K1 CHOP-promoter luciferase, tunicamycin-induced, 15-18 h; inhibition, % at 10 µM;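 active = compounds that reduced the stress-induced luciferase reporter signal by more than about 70% of percent inhibition, limit read from the data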;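 also: 0% = tunicamycin plus vehicle and 100% = wells without tunicamycin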
Tb MetRS inh: blocks T. brucei methionyl-tRNA synthetase activity; inhibition, % at 11.9 µM; purified T. brucei MetRS, ATP depletion, Kinase-Glo luminescence; 0.4% of 360,000 active; AID 624268;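 active = inhibition above a per-plate cutoff of the control wells' mean inhibition plus 3 SD, cut at about 5.5% in these data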;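 also: 0% = DMSO wells median and 100% = median of wells with control inhibitor compound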
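Measured by: Kinase-Glo luciferase luminescence reporting remaining unconsumed ATP. Material: purified T. brucei MetRS enzyme. Doses: 11.9 µM compound single dose, 0.9% DMSO. Medium: HEPES buffer containing pyrophosphatase, BSA, spermine, DTT. Times: 15 min preincubation, 2 h reaction, all 25 °C. Reagent: methionine, ATP and bulk E. coli tRNA.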
V-ATPase pH: alters yeast V-ATPase proton transport | AID 504577 | 0.37% of 350,000 active | S. cerevisiae, pHLuorin cytosolic pH fluorescence | response, % at 10 µM; in the data active = response mostly above about 7.3%, no sharp cut-off; inactive = mostly below about 5.4%; also: actives read high
Numbers without * were called inactive; nt = not tested or not shown; ! = not confirmed by another sample.

SMILES | UPR XBP1 act | CHOP UPR activ | CHOP inh | Tb MetRS inh | V-ATPase pH
O=C(NCCC1=CCCCC1)c1cccc2c1C(=O)N(C1CCCCC1)C2 | 4 | 1 | 85* | -1 | -3
Cc1ccc2nc(SCc3nc4c(cnn4-c4ccccc4)c(=O)[nH]3)[nH]c2c1 | 4 | 4 | 73* | -1 | -1
CC(C)C[C@H]1CN(CCCC[C@H]2CNC(=O)C(=O)N2CC2CCCCC2)C(=O)C(=O)N1CCc1ccccc1 | nt | nt | nt | 0 | nt
CCOC(=O)C1=CN(Cc2ccco2)S(=O)(=O)N(C)C1c1ccc2ccccc2c1 (stereo not drawn) | -3 | 1 | nt | -1 | -1
Nc1nc2ccc(Cl)cc2cc1C(=O)NCc1ccc(Oc2ccccc2)cc1 | nt | nt | nt | -1 | nt
COC(=O)Cc1[nH]n(-c2nc3ccccc3s2)c(=O)c1C(C)=Nc1ccc(Cl)cc1 | -6 | -11 | 83* | -1 | 0
CSc1ncccc1C(=O)Nc1ncc(C)s1 | -1 | 4 | nt | 0 | -3
Fc1ccc(NC(=S)N/N=C/c2cccc(Br)c2)c(F)c1 | 0 | 1 | 95* | 0 | 1
Oc1ccc(F)c2cccnc12 | 6 | 5 | 72* | 0 | 4
Fc1ccc(C(c2ccc(F)cc2)N2CCN(C/C=C/c3ccccc3)CC2)cc1 | -5 | -1 | 84*! | -1 | 5
COc1cccc(CN(C)S(=O)(=O)c2ccccc2Br)c1 | 4 | 1 | nt | -1 | 1
Cc1ccc(S(=O)(=O)c2ccc([N+](=O)[O-])cn2)cc1 | -9 | -10 | nt | 0 | 2
O=c1[nH]c(C2CCN(S(=O)(=O)c3cccc([N+](=O)[O-])c3)CC2)nc2c1nnn2Cc1ccccc1 | -4 | 0 | nt | -1 | 1
CCN=c1scc(-c2ccco2)n1/N=C/c1ccc(O)cc1 | 7 | 5 | 76* | 0 | -3
O=C(NCc1csc2ccccc12)Nc1cc(Cl)cc(Cl)c1 | 1 | 1 | 86* | 0 | 3
CCC(=O)NC(=S)Nc1ccc(NC(=O)COc2ccc(Cl)cc2Cl)cc1 | 14 | 1 | 90* | 1 | 0
O=C(NCc1ccco1)c1ccc(CNc2c(N3CCCCC3)c(=O)c2=O)cc1 | -2 | 0 | -14 | -1 | -2
Cc1cccc(NCC(=O)N/N=C/c2cccc(Br)c2)c1 | 4 | 1 | 84* | -1 | 3
O=C(COc1ccc(/C=N/NC(=O)c2ccccc2)cc1)Nc1ccc([N+](=O)[O-])cc1 | -2 | 0 | -30 | 0 | 3
CCOC(=O)c1c(/N=C/N(C)C)sc(/C=N/Nc2ccccc2)c1-c1ccccc1Cl | 0 | 2 | 2 | 0 | 0
CCCSc1ncnc2c1oc1ccccc12 | 4 | 4 | 32 | -1 | 1
Cc1nc(NC(=O)/C=C/c2ccc(Cl)cc2Cl)sc1C(=O)N(C)C | 0 | 0 | 85* | -1 | 1
Cc1ccc(-c2cc3nc(-c4ccccc4)cc(N)n3n2)cc1 | 1 | 3 | 78* | 0 | 2
CC(C)Cc1nnc(NC(=O)C2CCCN(C(=O)c3ccc(Cl)cc3)C2)s1 (stereo not drawn) | nt | nt | nt | 0 | 1
CCOC(=O)c1ccc(N2C(=O)CC(N3CCC(Nc4ccc(F)cc4)CC3)C2=O)cc1 (stereo not drawn) | -1 | 0 | 84* | -1 | -1
SMILES | UPR XBP1 act | CHOP UPR activ | CHOP inh | Tb MetRS inh | V-ATPase pH
CC1(c2ccc([N+](=O)[O-])cc2)CC(C)(C)N(C(=O)c2ccccc2)c2ccccc21 (stereo not drawn) | nt | nt | 81* | nt | nt
CCOC(=O)[C@@H](NC(=O)/C=C/[C@H]1O[C@@H](n2ccc(=O)[nH]c2=O)[C@H](O)[C@@H]1O)C(C)C | nt | nt | nt | 0 | nt
O=C(Oc1c(CN2CCOCC2)cc(Cl)c2cccnc12)c1cccs1 | 14 | -1 | -60 | 0 | 2
CC1(NCC(O)COc2cccc3[nH]ccc23)CCC(C(C)(C)NC(=O)CBr)CC1 (stereo not drawn) | nt | nt | -11 | nt | nt
COc1cccc(NC(=O)c2ccc3snnc3c2)c1 | 9 | 1 | -9 | 0 | -2
Cc1ccc(N(C)C(=O)N2CCN(S(=O)(=O)c3ccc(C)c(C)c3)CC2)cc1 | 0 | 1 | 73* | 0 | 6
CCOC(=O)c1ccc(NC(=O)C(=O)NCc2ccc(/C=C(/C#N)C(=O)NCCOC)o2)cc1 | 0 | 2 | 72* | -1 | -4
COc1ccc(C2CC(c3cccs3)=NN2C(=O)CSc2nc3c(cnn3-c3ccccc3)c(=O)[nH]2)cc1 (stereo not drawn) | 0 | 4 | 76* | 0 | 0
Cc1cc(OCC(=O)N[C@@H](Cc2ccccc2)c2nc3ccccc3[nH]2)ccc1Cl | 3 | 3 | 72* | 0 | 1
COc1ccc(NS(=O)(=O)c2cccc(C(=O)NNC(=O)c3cc(S(N)(=O)=O)ccc3OC)c2)cc1 | -5 | -1 | nt | -1 | -3
CCCCCc1c(C)nc(Nc2ccc(F)cc2)[nH]c1=O | -2 | 0 | 82* | 0 | 2
C=CC[n+]1c(-c2ccc(OC)cc2)csc1NNC(=O)Nc1ccccc1 | -3 | 2 | 52 | 1 | 0
Cc1ccc(S(=O)(=O)N(CC(=O)Nc2cccc(C(F)(F)F)c2)C(=O)N2CCN(C)CC2)cc1 | -5 | -1 | nt | 0 | 0
COc1ccc(CCC(=O)OCC(=O)Nc2sccc2C(N)=O)cc1OC | -3 | 4 | nt | 0 | 0
O=C(NCCc1ccncc1)Nc1ccc(F)cc1 | 0 | 0 | 8 | -1 | 2
O=P(c1ccccc1)(c1ccccc1)C(O)c1cccs1 (stereo not drawn) | nt | nt | nt | 0 | 3
C/C(CCc1oc2ccc(Cl)cc2c1-c1ccc(C)o1)=N\O | -1 | 3 | 75* | 0 | -2
O=C(Nc1nnc(SCc2ccc(F)cc2)s1)c1ccc2ncsc2c1 | nt | nt | 73* | 0 | -1
COCCNCC(=O)Nc1ccc(C)c(S(=O)(=O)N2CCCCC2)c1 | 0 | 0 | 14 | -1 | -2
O=C(NC1CCCC1)N[C@@H]1C=C[C@@H](CC(=O)N2CCOCC2)O[C@@H]1CO | nt | nt | nt | -1 | nt
S=C(Sc1ccc(Cl)cc1)Sc1ccc(Cl)cc1 | -9 | -9 | 106* | nt | nt
C[C@@H]1CN(C(=O)c2nc3ccc(Cl)cn3c2CN2CCc3sccc3C2)C[C@H](C)O1 | -2 | 0 | 18 | 0 | 13*
COc1ccc(C(=O)CNc2ccccc2CO)cc1 | 2 | 2 | -5 | 0 | 2
Cc1sc(/C=C2\C(=O)ON=C2c2ccccc2)cc1Br | -2 | 0 | 88* | nt | nt
O=C(NCC12CC3CC(CC(C3)C1)C2)c1cc2n(n1)C(C(F)(F)F)CC(c1ccco1)N2 (stereo not drawn) | -4 | -1 | 102* | 0 | 6
CCC(C)c1ccc2oc(-c3ccc(NC(=O)Cn4cnc5c(=O)n(C)c(=O)n(C)c54)cc3)nc2c1 (stereo not drawn) | 25 | 22 | 79* | -1 | 3
